Assay results published in ChEMBL document CHEMBL1287747, “Highly active antimycobacterial derivatives of benzoxazine” (2010).
Values after ≈ are worked out from the molar mass of the structure shown.

What follows are compounds tested on Mycobacterium tuberculosis (assay: Antimycobacterial activity against Mycobacterium tuberculosis CNCTC My 331/88 after 21 days by microdilution method). Conditions: CNCTC My 331/88, 504 h.
Type: functional
Outline: (§1)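 Strains from the Czech National Collection of Type Cultures, tested by dilution micromethod in Šula semisynthetic medium. Incubated at 37 °C and read at 14 and 21 days. MIC is the lowest concentration inhibiting growth.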

Q: How did the MIC turn out when `Cc1ccc(-n2c(=S)oc3ccc(Br)cc3c2=S)cc1` was run?
A: 1 µM (≈ 0.364 µg/mL)

Q: Which MIC does the source give for `Cc1ccc2c(=S)n(-c3ccc(C(C)C)cc3)c(=S)oc2c1` here?
A: 1 µM (≈ 0.327 µg/mL)

Q: How did the MIC turn out when `CCC(C)c1ccc(-n2c(=S)oc3ccc(Br)cc3c2=S)cc1` (stereo not drawn) was run?
A: 2 µM (≈ 0.813 µg/mL)

Q: Which MIC does the source give for `CCC(C)c1ccc(-n2c(=S)oc3ccc(Cl)cc3c2=S)cc1` (stereo not drawn) here?
A: 2 µM (≈ 0.724 µg/mL)

Q: For `CCC(C)c1ccc(-n2c(=S)oc3cc(Cl)ccc3c2=S)cc1` (stereo not drawn), which MIC is on record?
A: 1 µM (≈ 0.362 µg/mL)

Q: With `CCCCc1ccc(-n2c(=S)oc3ccc(Cl)cc3c2=S)cc1` as the compound, how does the MIC read?
A: 4 µM (≈ 1.45 µg/mL)

The compounds below were run on Mycobacterium avium (assay: Antimycobacterial activity against Mycobacterium avium CNCTC My 330/88 after 14 days by microdilution method). Conditions: CNCTC My 330/88, 336 h.
Type: functional
Outline: as §1

Q: Which MIC does the source give for `Cc1ccc(-n2c(=S)oc3ccc(Br)cc3c2=S)cc1` here?
A: 15 µM (≈ 5.46 µg/mL)

Q: With `Cc1ccc2c(=S)n(-c3ccc(C(C)C)cc3)c(=S)oc2c1` as the compound, how does the MIC read?
A: 0.5 µM (≈ 0.164 µg/mL)

Q: With `CCC(C)c1ccc(-n2c(=S)oc3ccc(Br)cc3c2=S)cc1` (stereo not drawn) as the compound, how does the MIC read?
A: 32 µM (≈ 13 µg/mL)

Q: `CCC(C)c1ccc(-n2c(=S)oc3ccc(Cl)cc3c2=S)cc1` (stereo not drawn) was tested. Which MIC did it give?
A: 16 µM (≈ 5.79 µg/mL)

Q: With `CCC(C)c1ccc(-n2c(=S)oc3cc(Cl)ccc3c2=S)cc1` (stereo not drawn) as the compound, how does the MIC read?
A: 4 µM (≈ 1.45 µg/mL)

Q: How did the MIC turn out when `CCCCc1ccc(-n2c(=S)oc3ccc(Cl)cc3c2=S)cc1` was run?
A: 8 µM (≈ 2.9 µg/mL)

These compounds were tested on Mycobacterium kansasii (assay: Antimycobacterial activity against Mycobacterium kansasii CNCTC My 235/80 after 14 days by microdilution method). Conditions: CNCTC My 235/80, 336 h.
Type: functional
Outline: as §1

Q: With `Cc1ccc(-n2c(=S)oc3ccc(Br)cc3c2=S)cc1` as the compound, how does the MIC read?
A: 4 µM (≈ 1.46 µg/mL)

Q: Which MIC does the source give for `Cc1ccc2c(=S)n(-c3ccc(C(C)C)cc3)c(=S)oc2c1` here?
A: 2 µM (≈ 0.655 µg/mL)

Q: How did the MIC turn out when `CCC(C)c1ccc(-n2c(=S)oc3ccc(Br)cc3c2=S)cc1` (stereo not drawn) was run?
A: 4 µM (≈ 1.63 µg/mL)

Q: For `CCC(C)c1ccc(-n2c(=S)oc3ccc(Cl)cc3c2=S)cc1` (stereo not drawn), which MIC is on record?
A: 8 µM (≈ 2.9 µg/mL)

Q: How did the MIC turn out when `CCC(C)c1ccc(-n2c(=S)oc3cc(Cl)ccc3c2=S)cc1` (stereo not drawn) was run?
A: 4 µM (≈ 1.45 µg/mL)

Q: Which MIC does the source give for `CCCCc1ccc(-n2c(=S)oc3ccc(Cl)cc3c2=S)cc1` here?
A: 8 µM (≈ 2.9 µg/mL)

The compounds below were run on Mycobacterium kansasii (assay: Antimycobacterial activity against Mycobacterium kansasii CNCTC My 235/80 after 21 days by microdilution method). Conditions: CNCTC My 235/80, 504 h.
Type: functional
Outline: as §1

Q: How did the MIC turn out when `Cc1ccc(-n2c(=S)oc3ccc(Br)cc3c2=S)cc1` was run?
A: 4 µM (≈ 1.46 µg/mL)

Q: Which MIC does the source give for `Cc1ccc2c(=S)n(-c3ccc(C(C)C)cc3)c(=S)oc2c1` here?
A: 4 µM (≈ 1.31 µg/mL)

Q: With `CCC(C)c1ccc(-n2c(=S)oc3ccc(Br)cc3c2=S)cc1` (stereo not drawn) as the compound, how does the MIC read?
A: 8 µM (≈ 3.25 µg/mL)

Q: `CCC(C)c1ccc(-n2c(=S)oc3ccc(Cl)cc3c2=S)cc1` (stereo not drawn) was tested. Which MIC did it give?
A: 16 µM (≈ 5.79 µg/mL)

Q: For `CCC(C)c1ccc(-n2c(=S)oc3cc(Cl)ccc3c2=S)cc1` (stereo not drawn), which MIC is on record?
A: 8 µM (≈ 2.9 µg/mL)

Q: Which MIC does the source give for `CCCCc1ccc(-n2c(=S)oc3ccc(Cl)cc3c2=S)cc1` here?
A: 8 µM (≈ 2.9 µg/mL)

What follows are compounds tested on Mycobacterium avium (assay: Antimycobacterial activity against Mycobacterium avium CNCTC My 330/88 after 21 days by microdilution method). Conditions: CNCTC My 330/88, 504 h.
Type: functional
Outline: as §1

Q: With `Cc1ccc(-n2c(=S)oc3ccc(Br)cc3c2=S)cc1` as the compound, how does the MIC read?
A: 30 µM (≈ 10.9 µg/mL)

Q: For `Cc1ccc2c(=S)n(-c3ccc(C(C)C)cc3)c(=S)oc2c1`, which MIC is on record?
A: 0.5 µM (≈ 0.164 µg/mL)

Q: `CCC(C)c1ccc(-n2c(=S)oc3ccc(Br)cc3c2=S)cc1` (stereo not drawn) was tested. Which MIC did it give?
A: 32 µM (≈ 13 µg/mL)

Q: How did the MIC turn out when `CCC(C)c1ccc(-n2c(=S)oc3ccc(Cl)cc3c2=S)cc1` (stereo not drawn) was run?
A: 32 µM (≈ 11.6 µg/mL)

Q: Which MIC does the source give for `CCC(C)c1ccc(-n2c(=S)oc3cc(Cl)ccc3c2=S)cc1` (stereo not drawn) here?
A: 8 µM (≈ 2.9 µg/mL)

Q: For `CCCCc1ccc(-n2c(=S)oc3ccc(Cl)cc3c2=S)cc1`, which MIC is on record?
A: 16 µM (≈ 5.79 µg/mL)

These compounds were tested on Mycobacterium tuberculosis (assay: Antimycobacterial activity against Mycobacterium tuberculosis CNCTC My 331/88 after 14 days by microdilution method). Conditions: CNCTC My 331/88, 336 h.
Type: functional
Outline: as §1

Q: `Cc1ccc(-n2c(=S)oc3ccc(Br)cc3c2=S)cc1` was tested. Which MIC did it give?
A: 0.5 µM (≈ 0.182 µg/mL)

Q: How did the MIC turn out when `Cc1ccc2c(=S)n(-c3ccc(C(C)C)cc3)c(=S)oc2c1` was run?
A: 0.5 µM (≈ 0.164 µg/mL)

Q: With `CCC(C)c1ccc(-n2c(=S)oc3ccc(Br)cc3c2=S)cc1` (stereo not drawn) as the compound, how does the MIC read?
A: 1 µM (≈ 0.406 µg/mL)

Q: With `CCC(C)c1ccc(-n2c(=S)oc3ccc(Cl)cc3c2=S)cc1` (stereo not drawn) as the compound, how does the MIC read?
A: 1 µM (≈ 0.362 µg/mL)

Q: Which MIC does the source give for `CCC(C)c1ccc(-n2c(=S)oc3cc(Cl)ccc3c2=S)cc1` (stereo not drawn) here?
A: 1 µM (≈ 0.362 µg/mL)

Q: How did the MIC turn out when `CCCCc1ccc(-n2c(=S)oc3ccc(Cl)cc3c2=S)cc1` was run?
A: 2 µM (≈ 0.724 µg/mL)

What follows are compounds tested on Mycobacterium kansasii (assay: Antimycobacterial activity against Mycobacterium kansasii 6509/96 after 21 days by microdilution method). Conditions: 6509/96, 504 h.
Type: functional
Outline: (§2)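 Clinical isolate that, unlike the standard strain, is not isoniazid-resistant. Tested by dilution micromethod in Šula semisynthetic medium, with compounds added in DMSO at final 1000 down to 0.25 µmol/L in twofold steps. Löwenstein-Jensen plate used as inoculum sterility and growth control. Incubated at 37 °C and read at 14 and 21 days. MIC is the lowest concentration inhibiting growth.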

Q: For `Cc1ccc(-n2c(=S)oc3ccc(Br)cc3c2=S)cc1`, which MIC is on record?
A: 4 µM (≈ 1.46 µg/mL)

Q: For `Cc1ccc2c(=S)n(-c3ccc(C(C)C)cc3)c(=S)oc2c1`, which MIC is on record?
A: 2 µM (≈ 0.655 µg/mL)

Q: `CCC(C)c1ccc(-n2c(=S)oc3ccc(Br)cc3c2=S)cc1` (stereo not drawn) was tested. Which MIC did it give?
A: 4 µM (≈ 1.63 µg/mL)

Q: For `CCC(C)c1ccc(-n2c(=S)oc3ccc(Cl)cc3c2=S)cc1` (stereo not drawn), which MIC is on record?
A: 8 µM (≈ 2.9 µg/mL)

Q: Which MIC does the source give for `CCC(C)c1ccc(-n2c(=S)oc3cc(Cl)ccc3c2=S)cc1` (stereo not drawn) here?
A: 2 µM (≈ 0.724 µg/mL)

Q: For `CCCCc1ccc(-n2c(=S)oc3ccc(Cl)cc3c2=S)cc1`, which MIC is on record?
A: 8 µM (≈ 2.9 µg/mL)

These compounds were tested on Mycobacterium kansasii (assay: Antimycobacterial activity against Mycobacterium kansasii 6509/96 after 14 days by microdilution method). Conditions: 6509/96, 336 h.
Type: functional
Outline: as §2

Q: Which MIC does the source give for `Cc1ccc(-n2c(=S)oc3ccc(Br)cc3c2=S)cc1` here?
A: 4 µM (≈ 1.46 µg/mL)

Q: With `Cc1ccc2c(=S)n(-c3ccc(C(C)C)cc3)c(=S)oc2c1` as the compound, how does the MIC read?
A: 1 µM (≈ 0.327 µg/mL)

Q: For `CCC(C)c1ccc(-n2c(=S)oc3ccc(Br)cc3c2=S)cc1` (stereo not drawn), which MIC is on record?
A: 2 µM (≈ 0.813 µg/mL)

Q: With `CCC(C)c1ccc(-n2c(=S)oc3ccc(Cl)cc3c2=S)cc1` (stereo not drawn) as the compound, how does the MIC read?
A: 4 µM (≈ 1.45 µg/mL)

Q: Which MIC does the source give for `CCC(C)c1ccc(-n2c(=S)oc3cc(Cl)ccc3c2=S)cc1` (stereo not drawn) here?
A: 1 µM (≈ 0.362 µg/mL)

Q: For `CCCCc1ccc(-n2c(=S)oc3ccc(Cl)cc3c2=S)cc1`, which MIC is on record?
A: 8 µM (≈ 2.9 µg/mL)
